Experimental data published in paper PMC5495021 (Leukemia & lymphoma, 2015).
Entries after “also recorded” stand apart in the source; their conditions may differ. Like-named read-outs stand apart in the source and are kept apart here.

Experiments:
[1] = system: human AML leukemic cells; settings: animals implanted with human AML leukemic cells; cited from earlier work
[2] = human, in vivo
[3] = Protein binding; type: in vitro ADME, human; settings: no saturation over a clinically relevant concentration range
[4] = cited from earlier work
[5] = system: leukemic progenitor cells from 29 patients with AML; settings: including poor-prognosis chromosome abnormalities; cited from earlier work
[6] = system: fibroblast growth factor receptor (FGFR); settings: preclinical; cited from earlier work
[7] = target: CYP2D6 (Homo sapiens, UniProt P10635); test: Contribution of CYP enzymes to metabolism; type: in vitro ADME
[8] = system: acute and chronic myeloid leukemic cells; settings: inhibition of proliferation and induction of apoptosis; cited from earlier work
[9] = system: refractory/relapsed acute leukemias or high-risk myelodysplastic syndromes; test: Anti-leukemic efficacy; type: in vivo, human
How it was run: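 Adults with refractory/relapsed acute leukemia, accelerated/blast-phase CML, or high-risk MDS received IV infusion daily for 5 days per course, starting at 1.2 mg/m2/day with dose escalation. Response was graded by IWG criteria (acute leukemia/MDS) or European LeukemiaNet definitions (CML). Marrow aspirate/biopsy at baseline, course 2 Day 11–14, every 2 courses, and end of study. Descriptive statistics.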

[10] = system: xenograft models; settings: cited from earlier work
[11] = system: Src kinase family; settings: preclinical; cited from earlier work
[12] = system: BCR-Abl kinase; settings: preclinical; cited from earlier work
[13] = Plasma pharmacokinetics of SAR103168 in phase I patients; type: in vivo, human
[14] = preclinical toxicology studies; cited from earlier work
[15] = Safety / adverse events and DLT in phase I dose escalation study
[16] = system: epidermal growth factor receptor (EGFR); settings: preclinical; cited from earlier work
[17] = system: vascular endothelial growth factor receptor type 2 (VEGFR2); settings: preclinical; cited from earlier work
[18] = system: Tie2; settings: preclinical; cited from earlier work
[19] = system: platelet-derived growth factor receptor (PDGFR); settings: preclinical; cited from earlier work
[20] = system: vascular endothelial growth factor receptor type 1 (VEGFR1); settings: preclinical; cited from earlier work
[21] = mice at active doses (16.7 mg/kg IV or 2 × 40 mg/kg PO)

CYP2D6, sequence (P10635 whole entry): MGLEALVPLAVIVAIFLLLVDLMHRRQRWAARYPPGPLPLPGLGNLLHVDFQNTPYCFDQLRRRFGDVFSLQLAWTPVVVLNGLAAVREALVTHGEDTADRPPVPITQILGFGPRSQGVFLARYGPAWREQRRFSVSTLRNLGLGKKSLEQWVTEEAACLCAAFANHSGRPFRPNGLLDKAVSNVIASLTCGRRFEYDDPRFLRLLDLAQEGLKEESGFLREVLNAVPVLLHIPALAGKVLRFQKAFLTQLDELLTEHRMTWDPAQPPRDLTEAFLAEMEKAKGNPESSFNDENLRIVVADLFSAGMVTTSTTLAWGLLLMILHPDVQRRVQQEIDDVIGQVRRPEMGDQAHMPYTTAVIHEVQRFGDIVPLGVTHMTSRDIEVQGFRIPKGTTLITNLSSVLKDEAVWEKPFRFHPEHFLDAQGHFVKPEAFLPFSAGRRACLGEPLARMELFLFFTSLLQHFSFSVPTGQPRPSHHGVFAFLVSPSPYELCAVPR

## CC(C)(C)NC(=O)Nc1nc2nc(Nc3ccc4nsnc4c3)ncc2cc1-c1c(Cl)cccc1Cl [SAR103168, 1-[2-(2,1,3-benzothiadiazol-5-ylamino)-6-(2,6-dicholophenyl)-pyridol[2,3-d]pyrimidin-7-yl]-3′-tert-butylurea]
[1]
  effect of administration on tumors: tumor regression
[2]
  maximum tolerated dose (MTD): prior to reaching the MTD
[3]
  Human protein binding: > 99.3%
[4]; [21]
  AUCs achieved in animal models: ≥ 16000 ng/h/mL
  Cmax achieved in animal models: ≥ 3600 ng/mL
[4]; xenograft models
  exposures (AUCs) which demonstrated in vivo activity in xenograft models: 16000 ng/h/mL
[5]
  AML patient samples sensitive to the agent: over 85%
[6]
  activity against FGFR: Nanomolar activity
[7]
  contribution of CYP2D6 to the compound's metabolism: ~ 20%
[8]
  IC50 of anti-leukemic effects: nanomolar
[9]; efficacy population
  transient decrease in peripheral blasts: One patient
[9]; within the tested dose range
  clinical benefit: did not demonstrate a clear clinical benefit
[10]; IV, in mice
  active dose in various tumor models: 16.7 mg/kg
[10]; based on the preclinical data, human-equivalent of 10 mg/kg in mouse
  putative, partially active dose level: ~ 30 mg/m^2
[10]; in mouse, preclinical data
  putative, partially active dose level: 10 mg/kg
[11]
  activity against the Src kinase family: Nanomolar activity
[12]
  activity against the BCR-Abl kinase: Nanomolar activity
[13]; all dose groups
  time by which mean plasma concentrations were below the limit of detection: ≤ 24 h
[13]; generally, over the dose range 1.2 to 14.4 mg/m2
  tlast: ≤ 7 h
[13]; human, in vivo
  accumulation in exposures (Cmax or AUClast) upon multiple daily dosings: limited accumulation
[13]; human, in vivo, 14.4 mg/m2
  patient exposure (AUC): ~ 1000 ng/h/mL
  patient exposure (Cmax): ~ 500 ng/mL
[14]
  toxicity profile: favorable toxicity profile
[15]; 29 treated patients
  discontinuation of study treatment due to adverse events: 10.3%
[15]; planned dose level 1.2 mg/m^2, Relationship to Study Drug: No
  SAE Preferred Term: Multi-organ failure; also recorded: Bacteremia; also recorded: Pneumonia fungal; also recorded: Febrile neutropenia
[15]; planned dose level 1.2 mg/m^2, Relationship to Study Drug: Yes
  SAE Preferred Term: Echocardiogram abnormal
[15]; planned dose level 1.7 mg/m^2, Relationship to Study Drug: No
  SAE Preferred Term: Deep vein thrombosis; also recorded: Febrile neutropenia; also recorded: Staphylococcal sepsis; also recorded: Disease progression; also recorded: Pulmonary embolism
[15]; planned dose level 2.4 mg/m^2, Relationship to Study Drug: No
  SAE Preferred Term: Perirectal abscess; also recorded: Febrile neutropenia; also recorded: Anemia; also recorded: Disease progression; also recorded: Septic shock
[15]; planned dose level 4.8 mg/m^2, Relationship to Study Drug: No
  SAE Preferred Term: Bone pain; also recorded: Febrile neutropenia; also recorded: Disease progression
[15]; planned dose level 9.6 mg/m^2, Relationship to Study Drug: No
  SAE Preferred Term: Pneumonia; also recorded: Bacteremia; also recorded: Asthenia
[15]; planned dose level 14.4 mg/m^2, Relationship to Study Drug: No
  SAE Preferred Term: Disease progression; also recorded: Sinusitis fungal; also recorded: Sepsis
[16]
  activity against EGFR: Nanomolar activity
[17]
  activity against VEGFR2: Nanomolar activity
[18]
  activity against Tie2: Nanomolar activity
[19]
  activity against PDGFR: Nanomolar activity
[20]
  activity against VEGFR1: Nanomolar activity
